Experimental data reported in ChEMBL document CHEMBL4400530, “Synthesis and structure-activity relationship studies of water-soluble β-cyclodextrin-glycyrrhetinic acid conjugates as potential anti-influenza virus agents” (Eur J Med Chem, 2019).
Activity calls are given as the source filed them. The rule behind the calls is not given here.

How the values were obtained:
MDCK = assay: Cytotoxicity against MDCK cells assessed as effect on cell viability at 50 uM measured after 36 hrs by CellTiter-Glo assay; type: cell-based, Canis lupus familiaris; conditions: dog
How it was run: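 MDCK cells (1 × 10⁴ per well) left to adhere 24 h at 37 °C, 5% CO₂. Medium then replaced with fresh medium containing compound at 50 μM, in triplicate. Controls received medium with 1% DMSO. Plates incubated 36 h at 37 °C, 5% CO₂, then viability read by CellTiter-Glo luminescence.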

Influenza A virus = assay: Antiviral activity against Influenza A virus (A/WSN/33(H1N1)) infected in MDCK cells assessed as reduction in virus-induced cytopathic effect at 50 uM after 40 hrs by CellTiter-Glo assay; type: functional, organism-based; conditions: A/WSN/1933(H1N1)
How it was run: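 MDCK cells seeded, grown overnight, then infected with A/WSN/33 (H1N1) at MOI 0.1 in DMEM with 1% FBS, 2 μg/mL TPCK-treated trypsin and test compound (final DMSO 1%). Compounds screened at a single 50 μM concentration. Incubation 40 h, then viability read by CellTiter-Glo luminescence. Oseltamivir positive control, DMSO negative control. Virus stock titres determined in MDCK cells by Reed and Muench.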

Compound: CC1(C)[C@@H](O)CC[C@]2(C)[C@H]3C(=O)C=C4[C@@H]5C[C@@](C)(C(=O)NCCOCCOCCOCCOCCOCCOCc6cn(C[C@H]7O[C@@H]8O[C@H]9[C@H](O)[C@@H](O)[C@@H](O[C@H]%10[C@H](O)[C@@H](O)[C@@H](O[C@H]%11[C@H](O)[C@@H](O)[C@@H](O[C@H]%12[C@H](O)[C@@H](O)[C@@H](O[C@H]%13[C@H](O)[C@@H](O)[C@@H](O[C@H]%14[C@H](O)[C@@H](O)[C@@H](O[C@H]7[C@H](O)[C@H]8O)O[C@@H]%14CO)O[C@@H]%13CO)O[C@@H]%12CO)O[C@@H]%11CO)O[C@@H]%10CO)O[C@@H]9CO)nn6)CC[C@]5(C)CC[C@@]4(C)[C@]3(C)CC[C@@H]12
- Activity (MDCK): Non-Toxic
- Activity (Influenza A virus): Active

Compound: COC[C@H]1O[C@@H]2O[C@H]3[C@H](OC)[C@@H](OC)[C@@H](O[C@H]4[C@H](OC)[C@@H](OC)[C@@H](O[C@H]5[C@H](OC)[C@@H](OC)[C@@H](O[C@H]6[C@H](OC)[C@@H](OC)[C@@H](O[C@H]7[C@H](OC)[C@@H](OC)[C@@H](O[C@H]8[C@H](OC)[C@@H](OC)[C@@H](O[C@H]1[C@H](OC)[C@H]2OC)O[C@@H]8COC)O[C@@H]7COC)O[C@@H]6COC)O[C@@H]5Cn1cc(CNC(=O)[C@@]2(C)CC[C@]5(C)CC[C@]6(C)C(=CC(=O)[C@@H]7[C@@]8(C)CC[C@H](O)C(C)(C)[C@@H]8CC[C@]76C)[C@@H]5C2)nn1)O[C@@H]4COC)O[C@@H]3COC
- Activity (MDCK): Toxic

Compound: CC(=O)OC[C@H]1O[C@@H]2O[C@H]3[C@H](OC(C)=O)[C@@H](OC(C)=O)[C@@H](O[C@H]4[C@H](OC(C)=O)[C@@H](OC(C)=O)[C@@H](O[C@H]5[C@H](OC(C)=O)[C@@H](OC(C)=O)[C@@H](O[C@H]6[C@H](OC(C)=O)[C@@H](OC(C)=O)[C@@H](O[C@H]7[C@H](OC(C)=O)[C@@H](OC(C)=O)[C@@H](O[C@H]8[C@H](OC(C)=O)[C@@H](OC(C)=O)[C@@H](O[C@H]1[C@H](OC(C)=O)[C@H]2OC(C)=O)O[C@@H]8COC(C)=O)O[C@@H]7COC(C)=O)O[C@@H]6COC(C)=O)O[C@@H]5Cn1cc(CO[C@H]2CC[C@]5(C)[C@H]6C(=O)C=C7[C@@H]8C[C@@](C)(C(=O)OCc9ccccc9)CC[C@]8(C)CC[C@@]7(C)[C@]6(C)CC[C@H]5C2(C)C)nn1)O[C@@H]4COC(C)=O)O[C@@H]3COC(C)=O
- Activity (MDCK): Non-Toxic

Compound: CC1(C)[C@@H](O)CC[C@]2(C)[C@H]3C(=O)C=C4[C@@H]5C[C@@](C)(C(=O)NCc6cn(C[C@H]7O[C@@H]8O[C@H]9[C@H](O)[C@@H](O)[C@@H](O[C@H]%10[C@H](O)[C@@H](O)[C@@H](O[C@H]%11[C@H](O)[C@@H](O)[C@@H](O[C@H]%12[C@H](O)[C@@H](O)[C@@H](O[C@H]%13[C@H](O)[C@@H](O)[C@@H](O[C@H]%14[C@H](O)[C@@H](O)[C@@H](O[C@H]7[C@H](O)[C@H]8O)O[C@@H]%14CO)O[C@@H]%13CO)O[C@@H]%12CO)O[C@@H]%11CO)O[C@@H]%10CO)O[C@@H]9CO)nn6)CC[C@]5(C)CC[C@@]4(C)[C@]3(C)CC[C@@H]12
- Activity (MDCK): Non-Toxic
- Activity (Influenza A virus): Active

Compound: CC(=O)OC[C@H]1O[C@@H]2O[C@H]3[C@H](OC(C)=O)[C@@H](OC(C)=O)[C@@H](O[C@H]4[C@H](OC(C)=O)[C@@H](OC(C)=O)[C@@H](O[C@H]5[C@H](OC(C)=O)[C@@H](OC(C)=O)[C@@H](O[C@H]6[C@H](OC(C)=O)[C@@H](OC(C)=O)[C@@H](O[C@H]7[C@H](OC(C)=O)[C@@H](OC(C)=O)[C@@H](O[C@H]8[C@H](OC(C)=O)[C@@H](OC(C)=O)[C@@H](O[C@H]1[C@H](OC(C)=O)[C@H]2OC(C)=O)O[C@@H]8COC(C)=O)O[C@@H]7COC(C)=O)O[C@@H]6COC(C)=O)O[C@@H]5Cn1cc(-c2ccc(NC(=O)[C@@]5(C)CC[C@]6(C)CC[C@]7(C)C(=CC(=O)[C@@H]8[C@@]9(C)CC[C@H](O)C(C)(C)[C@@H]9CC[C@]87C)[C@@H]6C5)cc2)nn1)O[C@@H]4COC(C)=O)O[C@@H]3COC(C)=O
- Activity (MDCK): Non-Toxic

Compound: CC(=O)OC[C@H]1O[C@@H]2O[C@H]3[C@H](OC(C)=O)[C@@H](OC(C)=O)[C@@H](O[C@H]4[C@H](OC(C)=O)[C@@H](OC(C)=O)[C@@H](O[C@H]5[C@H](OC(C)=O)[C@@H](OC(C)=O)[C@@H](O[C@H]6[C@H](OC(C)=O)[C@@H](OC(C)=O)[C@@H](O[C@H]7[C@H](OC(C)=O)[C@@H](OC(C)=O)[C@@H](O[C@H]8[C@H](OC(C)=O)[C@@H](OC(C)=O)[C@@H](O[C@H]1[C@H](OC(C)=O)[C@H]2OC(C)=O)O[C@@H]8COC(C)=O)O[C@@H]7COC(C)=O)O[C@@H]6COC(C)=O)O[C@@H]5Cn1cc(CO[C@H]2CC[C@]5(C)[C@H]6C(=O)C=C7[C@@H]8C[C@@](C)(C(=O)O)CC[C@]8(C)CC[C@@]7(C)[C@]6(C)CC[C@H]5C2(C)C)nn1)O[C@@H]4COC(C)=O)O[C@@H]3COC(C)=O
- Activity (MDCK): Non-Toxic

Compound: CC(=O)OC[C@H]1O[C@@H]2O[C@H]3[C@H](OC(C)=O)[C@@H](OC(C)=O)[C@@H](O[C@H]4[C@H](OC(C)=O)[C@@H](OC(C)=O)[C@@H](O[C@H]5[C@H](OC(C)=O)[C@@H](OC(C)=O)[C@@H](O[C@H]6[C@H](OC(C)=O)[C@@H](OC(C)=O)[C@@H](O[C@H]7[C@H](OC(C)=O)[C@@H](OC(C)=O)[C@@H](O[C@H]8[C@H](OC(C)=O)[C@@H](OC(C)=O)[C@@H](O[C@H]1[C@H](OC(C)=O)[C@H]2OC(C)=O)O[C@@H]8COC(C)=O)O[C@@H]7COC(C)=O)O[C@@H]6COC(C)=O)O[C@@H]5Cn1cc(COCCNC(=O)[C@@]2(C)CC[C@]5(C)CC[C@]6(C)C(=CC(=O)[C@@H]7[C@@]8(C)CC[C@H](O)C(C)(C)[C@@H]8CC[C@]76C)[C@@H]5C2)nn1)O[C@@H]4COC(C)=O)O[C@@H]3COC(C)=O
- Activity (MDCK): Non-Toxic
- Activity (Influenza A virus): Active

Compound: CC(=O)OC[C@H]1O[C@@H]2O[C@H]3[C@H](OC(C)=O)[C@@H](OC(C)=O)[C@@H](O[C@H]4[C@H](OC(C)=O)[C@@H](OC(C)=O)[C@@H](O[C@H]5[C@H](OC(C)=O)[C@@H](OC(C)=O)[C@@H](O[C@H]6[C@H](OC(C)=O)[C@@H](OC(C)=O)[C@@H](O[C@H]7[C@H](OC(C)=O)[C@@H](OC(C)=O)[C@@H](O[C@H]8[C@H](OC(C)=O)[C@@H](OC(C)=O)[C@@H](O[C@H]1[C@H](OC(C)=O)[C@H]2OC(C)=O)O[C@@H]8COC(C)=O)O[C@@H]7COC(C)=O)O[C@@H]6COC(C)=O)O[C@@H]5Cn1cc(CNC(=O)[C@@]2(C)CC[C@]5(C)CC[C@]6(C)C(=CC(=O)[C@@H]7[C@@]8(C)CC[C@H](O)C(C)(C)[C@@H]8CC[C@]76C)[C@@H]5C2)nn1)O[C@@H]4COC(C)=O)O[C@@H]3COC(C)=O
- Activity (MDCK): Non-Toxic
- Activity (Influenza A virus): Active

Compound: CC1(C)[C@@H](O)CC[C@]2(C)[C@H]3C(=O)C=C4[C@@H]5C[C@@](C)(C(=O)Nc6ccc(-c7cn(C[C@H]8O[C@@H]9O[C@H]%10[C@H](O)[C@@H](O)[C@@H](O[C@H]%11[C@H](O)[C@@H](O)[C@@H](O[C@H]%12[C@H](O)[C@@H](O)[C@@H](O[C@H]%13[C@H](O)[C@@H](O)[C@@H](O[C@H]%14[C@H](O)[C@@H](O)[C@@H](O[C@H]%15[C@H](O)[C@@H](O)[C@@H](O[C@H]8[C@H](O)[C@H]9O)O[C@@H]%15CO)O[C@@H]%14CO)O[C@@H]%13CO)O[C@@H]%12CO)O[C@@H]%11CO)O[C@@H]%10CO)nn7)cc6)CC[C@]5(C)CC[C@@]4(C)[C@]3(C)CC[C@@H]12
- Activity (MDCK): Non-Toxic
